Laboratory results taken from PMC6589821 (Bioorganic & medicinal chemistry, 2019).
Entries after “also recorded” stand apart in the source; their conditions may differ.

Tests used:
pseudotyped HIV = conditions: earlier work; cited from earlier work
p160 Gag-Pol = conditions: earlier work; cited from earlier work
HIV-1 FSS RNA [1] = experiment: SPR binding to immobilised HIV-1 FSS RNA; conditions: for ka / kd: SPR, 1:1 Langmuir fit, average of four curves
HIV IIIB = conditions: earlier work; cited from earlier work
HIV-1 AD.MDR01 = conditions: patient-derived strain; cited from earlier work
HEK293FT cells = experiment: WST-1 cytotoxicity assay; format: cell-based; conditions: 24 hours
HIV-1 FSS RNA [2] = experiment: Competitive SPR assay with excess yeast tRNA in solution; format: binding
Procedure, shortened: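 Streptavidin was coupled by EDC/NHS onto a CM5 chip, then ethanolamine-blocked; about 2000 RU of biotinylated HIV-1 FSS RNA (refolded 3 min at 75 °C in HBS, pH 7.4) was captured on one flow cell. Analyte was injected with or without excess bulk yeast tRNA at 80 μL/min for 1 min in HBS. At least two injections per condition.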

HIV-1 FSS RNA [3] = experiment: Competition dialysis, HIV-1 FSS hairpin; format: binding; conditions: 2.0 μM compound, 2.5 μM RNA, 36 hours, 8 competing human hairpins
Procedure, shortened: (§1)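 RNA hairpins refolded at 2.5 μM in PBS with 1 mM EDTA (3 min 25 °C, 3 min 90 °C, 5 min 27 °C). Duplicate dialysis tubes (MWCO 3500) of RNA, plus an RNA-free control, dialysed 36 h against 2.0 μM test compound in PBS. Bound compound released with 1% Triton X-100 (final). Total compound per tube quantified by HPLC against a calibration curve.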

IRF5 RNA = experiment: Competition dialysis, IRF5 mRNA hairpin; format: binding, human; conditions: 2.0 μM compound, 2.5 μM RNA, 36 hours
Procedure, shortened: as §1

[4] = system: hairpin derived from BDNF; experiment: Competition dialysis, BDNF mRNA hairpin; format: binding, human; conditions: 2.0 μM compound, 2.5 μM RNA, 36 hours
Procedure, shortened: as §1

ka (HIV-1 FSS RNA [1]) [M⁻¹ s⁻¹] | kd (HIV-1 FSS RNA [1]) [s⁻¹] | Structure (SMILES) | other results
– | – | CCc1nc2cc3ccccc3cc2cc1C(=O)N[C@@H](C/C=C\C[C@H](NC(=O)c1cc2cc3ccccc3cc2nc1CC)C(=O)N1CCC[C@H]1C(=O)N[C@@H](Cc1ccccc1)C(=O)NCCCN)C(=O)N1CCC[C@H]1C(=O)N[C@@H](Cc1ccccc1)C(=O)NCCCN [Compound 2] | effect on pseudotyped HIV (pseudotyped HIV): inhibited both production and infectivity; p160 Gag-Pol level in virus (Western blot) (p160 Gag-Pol): concentration-dependent increases in p160 Gag-Pol
64900 | 0.0237 | CCc1nc2ccccc2cc1C(=O)N(C)[C@@H](CCn1cc(C[C@@H](C(=O)N2CCC[C@H]2C(=O)N(C)[C@@H](Cc2ccccc2)C(=O)NCCCN)N(C)C(=O)c2cc3ccccc3nc2CC)nn1)C(=O)N1CCC[C@H]1C(=O)N(C)[C@@H](Cc1ccccc1)C(=O)NCCCN [Compound 4] | effect on cellular metabolism (WST-1) (HEK293FT cells): significant effects below a concentration of 40 micromolar
14900 | 0.0068 | CCc1nc2ccccc2cc1C(=O)N(C)[C@@H](CCn1cc(C[C@@H](C(=O)N2C[C@H](O)C[C@H]2C(=O)N(C)[C@@H](Cc2ccccc2)C(=O)NCCCN)N(C)C(=O)c2cc3ccccc3nc2CC)nn1)C(=O)N1C[C@H](O)C[C@H]1C(=O)N(C)[C@@H](Cc1ccccc1)C(=O)NCCCN [Compound 5] | –
56600 | 0.00226 | CN(C(=O)c1cnc2ccccc2c1)[C@@H](CCn1cc(C[C@@H](C(=O)N2CCC[C@H]2C(=O)N(C)[C@@H](Cc2ccccc2)C(=O)NCCCN)N(C)C(=O)c2cnc3ccccc3c2)nn1)C(=O)N1CCC[C@H]1C(=O)N(C)[C@@H](Cc1ccccc1)C(=O)NCCCN [Compound 6] | fold lower affinity for the FSS than compound 3 (HIV-1 FSS RNA [1]; KD ratio versus 3): 4 fold; change of binding constant with versus without excess tRNA (HIV-1 FSS RNA [2]; SPR traces with and without excess tRNA): within statistical error; also recorded: little impact on binding; binding among hairpins in competition dialysis (HIV-1 FSS RNA [3]): preferentially binds to HIV-1 FSS; binding in competition dialysis (IRF5 RNA): appreciably bound; binding in competition dialysis [4]: appreciably bound
67400 | 0.00542 | CN(C(=O)c1cnc2ccccc2c1)[C@@H](CCn1cc(C[C@@H](C(=O)N2C[C@H](O)C[C@H]2C(=O)N(C)[C@@H](Cc2ccccc2)C(=O)NCCCN)N(C)C(=O)c2cnc3ccccc3c2)nn1)C(=O)N1C[C@H](O)C[C@H]1C(=O)N(C)[C@@H](Cc1ccccc1)C(=O)NCCCN [Compound 7] | –
1690 | 0.0207 | CCc1nc2ccccc2cc1C(=O)N(C)[C@@H](CCn1cc(C[C@@H](C(=O)N2CCC[C@H]2C(=O)N(C)[C@@H](Cc2ccccc2)C(N)=O)N(C)C(=O)c2cc3ccccc3nc2CC)nn1)C(=O)N1CCC[C@H]1C(=O)N(C)[C@@H](Cc1ccccc1)C(N)=O [Compound 8] | –
– | – | NC[C@@H]1O[C@H](O[C@H]2[C@@H](O)[C@H](O[C@@H]3[C@@H](O)[C@H](N)C[C@H](N)[C@H]3O[C@H]3O[C@H](CN)[C@@H](O)[C@H](O)[C@H]3N)O[C@@H]2CO)[C@H](N)[C@@H](O)[C@@H]1O [Neomycin, neomycin, reference compound] | SPR signal for HIV-1 FSS binding with tRNA (HIV-1 FSS RNA [2]; 30 μM tRNA, 3-fold excess relative to neomycin): completely ablated

Structure (SMILES) | ka (HIV-1 FSS RNA [1]) [M⁻¹ s⁻¹] | kd (HIV-1 FSS RNA [1]) [s⁻¹] | other results
CCc1nc2cc3ccccc3cc2cc1C(=O)N(C)[C@@H](CCn1cc(C[C@@H](C(=O)N2CCC[C@H]2C(=O)N(C)[C@@H](Cc2ccccc2)C(=O)NCCCN)N(C)C(=O)c2cc3cc4ccccc4cc3nc2CC)nn1)C(=O)N1CCC[C@H]1C(=O)N(C)[C@@H](Cc1ccccc1)C(=O)NCCCN [Compound 3] | 190000 | 0.003 | inhibition of laboratory strain HIV-1 IIIB (HIV IIIB): inhibited; inhibition of multidrug resistant strain (HIV-1 AD.MDR01): inhibited; effect on pseudotyped HIV (pseudotyped HIV): inhibited both production and infectivity; p160 Gag-Pol level in virus (Western blot) (p160 Gag-Pol): concentration-dependent increases in p160 Gag-Pol
CN(C(=O)c1cnc2ccccc2c1)[C@@H](CCn1cc(C[C@@H](C(=O)N2C[C@H](O)C[C@H]2C(=O)N(C)[C@@H](Cc2ccccc2)C(N)=O)N(C)C(=O)c2cnc3ccccc3c2)nn1)C(=O)N1C[C@H](O)C[C@H]1C(=O)N(C)[C@@H](Cc1ccccc1)C(N)=O [Compound 10] | 4090 | 0.00541 | fold difference in KD between 10 and 6 (HIV-1 FSS RNA [1]; KD ratio 10 versus 6): 23 fold
